Experimental data from different studies.
Protocols differ between the studies behind these lines.
Target: Serine/threonine-protein kinase pim-2 (PIM2, Homo sapiens, UniProt Q9P1W9)

SMILES	read-out	action	method	tested at	quantity	value
Cc1cc(NC(=O)c2cccc3cc(-c4cccc5[nH]nc(N)c45)ccc23)ccc1F	enzyme activity	inhibitor	–	0.1 µM	activity vs control	87%
CC(C)(C)c1nc2c(s1)c1nc(N)ncc1c1ccc(NS(=O)(=O)c3c(F)cccc3F)c(F)c12	enzyme activity	inhibitor	radiometric	1 µM	remaining activity	81%
Nc1nc(Nc2ccccc2)sc1C(=O)c1c(F)cccc1F	enzyme activity	inhibitor	–	10 µM	remaining activity	91%
Cn1nc(C(F)(F)F)cc1-c1cnc(N2CCc3cc(S(=O)(=O)Nc4c(F)cc(Cl)cc4F)cc(N4CCCC4=O)c32)nc1	cell-free assay	–	competition with immobilised ligand	1 µM	remaining binding	100%
CC/C(=N\NC(=O)NCc1cccc(O)c1)c1ccc(O)c(C)c1O	enzyme activity	inhibitor	–	0.1 µM	inhibition	-5%
CNc1cccc2cc(C(=O)Nc3ccc(C(=O)O)cc3)c(=O)[nH]c12	enzyme activity	inhibitor	–	10 µM	inhibition	13%
Cc1ccc(C(=O)NCc2ccsc2)cc1C#Cc1cn(C(C)C)c2ncnc(N)c12	enzyme activity	inhibitor	–	1 µM	activity vs control	92%
CS(=O)(=O)N1CCCC(NC(=O)[C@H](CCC2CCCCC2)NC(=O)c2ccc(CNc3ncnc4c3nnn4-c3ccccc3)cc2)C1 (stereo partly shown)	cell-free assay	–	competition with immobilised ligand	0.1 µM	remaining binding	88%
CS(=O)(=O)Nc1cccc(-c2csc(NC(=O)CSc3nc4nccnc4c(=O)n3CCc3ccccc3)n2)c1	enzyme activity	inhibitor	–	10 µM	inhibition	-8%
CCN(CC)CCNC(=O)c1c(C)[nH]c(/C=C2\C(=O)Nc3ccc(F)cc32)c1C	cell-free assay	–	–	0.5 µM	remaining signal	97.2%
O=C(Nc1cnn(-c2csc(C(=O)NC3COC3)c2)c1)Nc1ccccc1Cl	enzyme activity	inhibitor	–	5 µM	remaining activity	96.4%
C[C@@H]1CN(c2cc(-c3n[nH]c4ccc(OC5(C)CC5)cc34)ncn2)C[C@H](C)O1	cell-free assay	–	competition with immobilised ligand	0.1 µM	remaining binding	88%
COc1cc2ncnc(Nc3ccc(Oc4ccccc4)cc3C)c2cc1OC	enzyme activity	inhibitor	–	1 µM	inhibition	-2%
CCC(=O)N[C@H]1CC[C@@H](C(=O)N(C)c2ccc(-c3nc4ccccc4o3)cc2)C1	cell-free assay	–	competition with immobilised ligand	1 µM	remaining binding	100%
Nc1nc(NC2CCCCC2)sc1C(=O)c1ccccc1	enzyme activity	inhibitor	–	10 µM	remaining activity	94%
O=C1NC(=O)c2cc(Nc3ccc(F)cc3)c(Nc3ccc(F)cc3)cc21	cell-free assay	–	–	0.5 µM	remaining signal	98.6%

SMILES	read-out	action	method	tested at	quantity	value
Cn1c(=O)n(-c2ccc(C(C)(C)C#N)cc2)c2c3cc(-c4cnc5ccccc5c4)ccc3ncc21	enzyme activity	inhibitor	–	10 µM	remaining activity	94%
O=C1CCc2cc(Nc3cc(OC4CCOCC4)c([N+](=O)[O-])cc3Cl)ccc2N1	cell-free assay	–	competition with immobilised ligand	1 µM	remaining binding	84%
Nc1ncnc2occ(-c3ccc(NC(=O)Nc4cc(C(F)(F)F)ccc4F)cc3)c12	cell-free assay	inhibitor	–	20 µM	remaining signal	100%
Cc1c(NC(=O)c2cc(C(N)=O)nc3cc(F)ccc23)c(C(F)(F)F)nn1Cc1ccc(C#N)cc1	cell-free assay	–	competition with immobilised ligand	1 µM	remaining binding	94%
CNC(=O)c1cc(Oc2ccc(NC(=O)Nc3ccc(Cl)c(C(F)(F)F)c3)cc2)ccn1	enzyme activity	inhibitor	–	10 µM	inhibition	9%
CO[C@@H](C)c1c(Nc2ccc([C@H](N(C)C(=O)C3CCS(=O)(=O)CC3)C(F)(F)F)cc2)cnc2cc(Cl)nn12	cell-free assay	–	competition with immobilised ligand	1 µM	remaining binding	100%
O=C1Nc2ccc(Cl)cc2C1=Cc1cc(Cl)c(O)c(Cl)c1	cell-free assay	–	–	0.5 µM	remaining signal	48.6%
COc1cc(Nc2cnc(C#N)c(O[C@H](C)CN(C)C)n2)ncc1-c1cnn(C)c1	enzyme activity	inhibitor	radiometric	10 µM	remaining activity	77%
C#Cc1cccc(Nc2ncnc3cc(OCCOC)c(OCCOC)cc23)c1	cell-free assay	–	–	0.5 µM	remaining signal	97.9%
CCOc1cc(-c2nncn2C)ccc1Nc1ncc2cc(C)nc(NCC(C)(C)C)c2n1	enzyme activity	inhibitor	FRET	1 µM	inhibition	< 15%
CCN(CC)c1ccc(C2=NNC(=O)CC2C)cc1[N+](=O)[O-] (stereo not shown)	enzyme activity	inhibitor	–	10 µM	remaining activity	108%
Oc1cccc(-c2nc(N3CCOCC3)c3oc4ncccc4c3n2)c1	enzyme activity	inhibitor	–	10 µM	remaining activity	90%
COc1ccc2c(c1)O[C@@H](c1ccc(OC)c(OC)c1)C[C@H]2NC(=O)C1(c2ccc3c(c2)OC(F)(F)O3)CC1	cell-free assay	–	competition with immobilised ligand	1 µM	remaining binding	100%
Cc1sc(C(=O)NC2COC2)cc1-n1cc(NC(=O)Nc2c(F)cccc2Cl)cn1	enzyme activity	inhibitor	–	10 µM	remaining activity	96.5%
FC(F)(F)Oc1cccc(-c2cnc3ccc(-c4ccncc4)nn23)c1	enzyme activity	inhibitor	radiometric	5 µM	activity vs control	83%
